Results from ChEMBL document CHEMBL1134358, “Cyclic ketone inhibitors of the cysteine protease cathepsin K” (J Med Chem, 2001).

Key:
Cathepsin S = Cathepsin S (Homo sapiens, UniProt P25774); assay: Inhibition of human Cathepsin S; settings: read-out: Ki app
Summary of the method: (§1)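 Fluorogenic AMC-substrate assay in 100 mM acetate, 20 mM cysteine, 5 mM EDTA, pH 5.5, with 10% final DMSO. […] Apparent Ki values were determined.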

Procathepsin L = Procathepsin L (Homo sapiens, UniProt P07711); assay: Inhibition of human Cathepsin L; settings: read-out: Ki app
Cathepsin K [1] = biological target: T1, Cathepsin K (Homo sapiens, UniProt P43235); assay: In vitro inhibition of human Cathepsin K.; settings: read-out: Ki app
T1 sequence (P43235 whole entry): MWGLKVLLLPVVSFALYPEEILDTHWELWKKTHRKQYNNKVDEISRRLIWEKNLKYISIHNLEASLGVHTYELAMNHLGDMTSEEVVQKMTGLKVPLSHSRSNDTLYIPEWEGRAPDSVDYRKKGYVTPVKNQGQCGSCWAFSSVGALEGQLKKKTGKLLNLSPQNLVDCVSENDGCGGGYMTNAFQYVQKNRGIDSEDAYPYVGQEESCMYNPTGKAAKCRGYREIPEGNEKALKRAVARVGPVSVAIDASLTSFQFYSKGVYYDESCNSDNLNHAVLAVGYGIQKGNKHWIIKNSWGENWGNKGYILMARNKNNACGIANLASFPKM

Cathepsin B = Cathepsin B (Homo sapiens, UniProt P07858); assay: Inhibitory activity tested against human Cathepsin B; settings: read-out: Ki app; summary of the method: as §1
Cathepsin K [2] = biological target: T1, Cathepsin K; assay: (§2) Inhibitory activity tested against human Cathepsin K
[3] = biological target: T2, Cathepsin K (Homo sapiens) (UniProt P43235); assay: as §2
T2 sequence (whole entry): T1 sequence (P43235 whole entry)

Chain of Cathepsin S (P25774 whole entry): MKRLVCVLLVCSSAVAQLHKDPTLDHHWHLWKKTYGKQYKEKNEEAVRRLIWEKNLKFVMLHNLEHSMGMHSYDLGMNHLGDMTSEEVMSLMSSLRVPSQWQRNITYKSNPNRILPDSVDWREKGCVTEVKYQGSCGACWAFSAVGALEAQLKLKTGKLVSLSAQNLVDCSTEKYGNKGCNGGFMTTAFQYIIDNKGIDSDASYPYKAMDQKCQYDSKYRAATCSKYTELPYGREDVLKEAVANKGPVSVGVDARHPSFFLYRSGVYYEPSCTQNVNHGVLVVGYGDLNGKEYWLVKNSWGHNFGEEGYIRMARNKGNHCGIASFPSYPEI
Chain of Procathepsin L (P07711 whole entry): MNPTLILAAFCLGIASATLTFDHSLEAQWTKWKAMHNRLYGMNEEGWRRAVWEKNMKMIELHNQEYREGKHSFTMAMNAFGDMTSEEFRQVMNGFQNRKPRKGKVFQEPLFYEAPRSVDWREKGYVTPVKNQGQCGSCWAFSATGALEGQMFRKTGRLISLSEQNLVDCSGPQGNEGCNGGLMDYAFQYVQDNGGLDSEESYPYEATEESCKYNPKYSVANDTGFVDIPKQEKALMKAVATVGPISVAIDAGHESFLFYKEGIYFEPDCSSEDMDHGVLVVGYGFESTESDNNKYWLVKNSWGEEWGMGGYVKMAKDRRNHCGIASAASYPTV

Row | Ki (Cathepsin S) [nM] | Ki (Procathepsin L) [nM] | Ki (Cathepsin K [1]) [nM] | Ki (Cathepsin B) [nM] | Ki (Cathepsin K [2]) [nM] | K inact/I [3] [M⁻¹ s⁻¹] | SMILES
1 | > 10000 | > 10000 | > 10000 | > 10000 | – | – | CC(C)C[C@H](NC(=O)OCc1ccccc1)C(=O)NC1CCCCC1=O (stereo not given in full)
2 | – | – | 0.6 | – | – | – | CC(C)C[C@H](NC(=O)OCc1ccccc1)C(=O)NC1CN(C(=O)[C@H](CC(C)C)N(C)C(=O)OCc2ccccc2)CC1=O (stereo not given in full)
3 | 8 | – | – | – | – | – | CC(C)C[C@H](NC(=O)OCc1ccccc1)C(=O)NC1CCN(C(=O)[C@H](CC(C)C)NC(=O)OCc2ccccc2)CC1=O (stereo not given in full)
4 | 480 | 580 | 250 | – | – | – | CC(=O)N1CC(=O)C(NC(=O)[C@H](CC(C)C)NC(=O)OCc2ccccc2)C1 (stereo not given in full)
5 | 290 | 400 | 77 | 7300 | – | – | CN[C@@H](CC(C)C)C(=O)N1CC(=O)[C@@H](NC(=O)[C@H](CC(C)C)NC(=O)OCc2ccccc2)C1
6 | – | – | 1.9 | – | – | – | CC(C)C[C@H](NC(=O)OCc1ccccc1)C(=O)NC1CCN(C(=O)[C@H](CC(C)C)N(C)C(=O)OCc2ccccc2)CC1=O (stereo not given in full)
7 | – | – | 230 | – | – | – | CC(=O)N1CCC(NC(=O)[C@H](CC(C)C)NC(=O)OCc2ccccc2)C(=O)C1 (stereo not given in full)
8 | 90 | – | – | – | – | – | CC(C)C[C@H](NC(=O)OCc1ccccc1)C(=O)NC1CN(C(=O)[C@H](CC(C)C)NC(=O)OCc2ccccc2)CC1=O (stereo not given in full)
9 | – | – | 1.6 | 46 | – | – | CC(C)C[C@@H](CN1CC(=O)C(NC(=O)[C@H](CC(C)C)NC(=O)c2ccc3cccnc3c2)C1)NC(=O)OCc1ccccc1 (stereo not given in full)
10 | – | – | – | – | 80 | – | COCC(=O)[C@H](CC(C)C)NC(=O)[C@H](CC(C)C)NC(=O)OCc1ccccc1
11 | 51 | – | 180 | 2600 | – | – | CC(C)C[C@@H](C(=O)NC1CN(C(=O)[C@H](CC(C)C)N(C)C(=O)OCc2ccccc2)CC1=O)N(C)C(=O)OCc1ccccc1 (stereo not given in full)

The remaining lines, values behind:

Row | SMILES | Ki (Cathepsin S) [nM] | Ki (Procathepsin L) [nM] | Ki (Cathepsin K [1]) [nM] | Ki (Cathepsin B) [nM] | Ki (Cathepsin K [2]) [nM] | K inact/I [3] [M⁻¹ s⁻¹]
12 | CC(C)C[C@H](NC(=O)OCc1ccccc1)C(=O)NC1COCC1=O (stereo not given in full) | 310 | 2600 | – | > 10000 | – | –
13 | CC(C)C[C@H](NC(=O)OCc1ccccc1)C(=O)NC1CCOCC1=O (stereo not given in full) | 530 | – | 150 | > 10000 | – | –
14 | CC(C)C[C@H](NC(=O)OCc1ccccc1)C(=O)NC1CCOCC1O (stereo not given in full) | > 1000 | > 1000 | > 1000 | – | – | –
15 | CC(C)C[C@H](NC(=O)c1cc2ccccc2s1)C(=O)NC1CCOCC1=O (stereo not given in full) | – | – | – | – | 11 | –
16 | CCCOC[C@@H](O)[C@H](CC(C)C)NC(=O)[C@H](CC(C)C)NC(=O)OCc1ccccc1 | – | – | – | – | – | 4100
17 | CC(C)C[C@H](NC(=O)OCc1ccccc1)C(=O)NC1CCCC1=O (stereo not given in full) | > 10000 | > 10000 | > 10000 | > 10000 | – | –
18 | COCC(=O)[C@H](C)NC(=O)[C@H](CC(C)C)NC(=O)OCc1ccccc1 | – | – | – | > 1000 | – | –
19 | CC(C)C[C@H](NC(=O)OCc1ccccc1)C(=O)NC1COCC1O (stereo not given in full) | > 1000 | > 1000 | > 1000 | – | – | –
20 | CC(C)C[C@H](NC(=O)c1cc2ccccc2s1)C(=O)NC1COCCC1=O (stereo not given in full) | – | – | – | – | 560 | –
21 | CC(C)C[C@H](NC(=O)c1ccc2ccccc2n1)C(=O)NC1COCC1=O (stereo not given in full) | 1100 | 250 | – | 7800 | – | –
